Reference: ChEMBL document CHEMBL1140074, “Aminoacyl-anthraquinone conjugates as telomerase inhibitors: synthesis, biophysical and biological evaluation” (J Med Chem, 2008)

How the values were obtained:
[1] = species on record: Homo sapiens; test: Binding affinity to human telomeric DNA sequence assessed as stabilization of G-quadruplex at 10 uM by thermal denaturation
Procedure, shortened: (§1)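 Fluorescence melting in a LightCycler of 0.25 µM telomeric oligonucleotide HTS (5'-FAM, 3'-methyl red) in LiP buffer (10 mM LiOH, 50 mM KCl, pH 7.4 with H3PO4). Samples were denatured at 95 °C for 5 min, then cooled and reheated at 0.5 °C/min in 1 °C steps with 2 min equilibration per step. Excitation 488 nm, emission 520 nm. ΔTm was taken relative to ligand-free DNA.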

[2] = species on record: Homo sapiens; test: Binding affinity to human telomeric DNA sequence assessed as stabilization of G-quadruplex at 1 uM by thermal denaturation; procedure, shortened: as §1
[3] = biological target: DNA polymerase I, thermostable (Thermus aquaticus, UniProt P19821); test: Inhibition of Taq polymerase
Procedure, shortened: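 PCR with 2.5 ng pBR322 template and primers Tup/Tdown (0.5 µM) amplifying plasmid bases 906-1064. Compounds tested from 20 nM to 40 µM. Run 25 cycles of 94 °C, 65 °C and 72 °C (30 s each). Products resolved on 2% agarose in TBE and stained with ethidium bromide.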

[4] = biological target: Telomerase reverse transcriptase (Homo sapiens, UniProt O14746); test: Inhibition of telomerase in human JR8 cells by TRAP assay; format: cell-based
Procedure, shortened: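 Telomerase source was a CHAPS lysate of exponentially growing JR8 cells (500 ng protein per reaction). Elongation 30 min at 30 °C, then 30 PCR cycles. Products run on 10% PAGE with phosphorimager read-out, in triplicate. Drug levels kept below those inhibiting Taq.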

[5] = test system: HeLa; test: Cytotoxicity against human HeLa cells expressing telomerase after 96 hrs by MTT assay; format: functional, cell-based
Procedure, shortened: (§2)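 Cells grown in DMEM with 10% heat-inactivated FCS, penicillin/streptomycin, 37 °C, 5% CO2. Plated at 10000 cells/well and left overnight, then exposed to eight serial dilutions in triplicate for 96 h. MTT added to 0.8 mg/mL final for 2 h, formazan dissolved in DMSO, absorbance read at 540 nm. IC50 from sigmoidal dose-response fits.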

[6] = Cytotoxicity against human 293T cells expressing telomerase after 96 hrs by MTT assay; format: cell-based; details: HEK-293T; procedure, shortened: as §2

Telomerase reverse transcriptase, sequence (O14746 whole entry): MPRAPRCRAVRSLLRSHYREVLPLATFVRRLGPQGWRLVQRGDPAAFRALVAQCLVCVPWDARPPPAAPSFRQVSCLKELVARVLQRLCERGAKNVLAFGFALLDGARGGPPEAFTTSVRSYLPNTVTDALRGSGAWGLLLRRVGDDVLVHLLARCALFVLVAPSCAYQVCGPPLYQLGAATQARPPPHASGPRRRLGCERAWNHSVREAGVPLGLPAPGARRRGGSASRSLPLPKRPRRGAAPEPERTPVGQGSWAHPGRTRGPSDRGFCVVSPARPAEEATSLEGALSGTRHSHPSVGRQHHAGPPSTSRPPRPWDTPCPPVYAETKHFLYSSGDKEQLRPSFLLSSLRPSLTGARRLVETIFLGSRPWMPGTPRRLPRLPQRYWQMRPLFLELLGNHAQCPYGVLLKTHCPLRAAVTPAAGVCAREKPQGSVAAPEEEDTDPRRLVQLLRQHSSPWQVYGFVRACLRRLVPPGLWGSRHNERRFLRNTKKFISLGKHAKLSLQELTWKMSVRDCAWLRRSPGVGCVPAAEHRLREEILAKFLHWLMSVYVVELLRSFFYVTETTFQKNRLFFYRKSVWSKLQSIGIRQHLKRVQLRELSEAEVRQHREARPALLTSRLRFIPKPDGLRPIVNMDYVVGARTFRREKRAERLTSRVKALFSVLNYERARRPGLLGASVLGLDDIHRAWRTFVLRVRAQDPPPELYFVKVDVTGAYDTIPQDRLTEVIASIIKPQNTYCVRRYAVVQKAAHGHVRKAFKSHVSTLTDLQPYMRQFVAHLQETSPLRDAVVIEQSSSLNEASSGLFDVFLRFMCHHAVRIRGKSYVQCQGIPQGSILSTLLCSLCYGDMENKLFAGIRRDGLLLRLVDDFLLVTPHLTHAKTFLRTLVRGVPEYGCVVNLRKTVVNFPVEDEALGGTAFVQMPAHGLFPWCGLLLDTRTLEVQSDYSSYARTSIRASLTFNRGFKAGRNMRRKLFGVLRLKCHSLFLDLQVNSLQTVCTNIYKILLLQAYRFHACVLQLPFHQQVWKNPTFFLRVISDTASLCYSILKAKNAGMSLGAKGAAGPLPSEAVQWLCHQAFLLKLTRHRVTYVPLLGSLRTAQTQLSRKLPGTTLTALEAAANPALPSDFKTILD
DNA polymerase I, thermostable, sequence (P19821 whole entry): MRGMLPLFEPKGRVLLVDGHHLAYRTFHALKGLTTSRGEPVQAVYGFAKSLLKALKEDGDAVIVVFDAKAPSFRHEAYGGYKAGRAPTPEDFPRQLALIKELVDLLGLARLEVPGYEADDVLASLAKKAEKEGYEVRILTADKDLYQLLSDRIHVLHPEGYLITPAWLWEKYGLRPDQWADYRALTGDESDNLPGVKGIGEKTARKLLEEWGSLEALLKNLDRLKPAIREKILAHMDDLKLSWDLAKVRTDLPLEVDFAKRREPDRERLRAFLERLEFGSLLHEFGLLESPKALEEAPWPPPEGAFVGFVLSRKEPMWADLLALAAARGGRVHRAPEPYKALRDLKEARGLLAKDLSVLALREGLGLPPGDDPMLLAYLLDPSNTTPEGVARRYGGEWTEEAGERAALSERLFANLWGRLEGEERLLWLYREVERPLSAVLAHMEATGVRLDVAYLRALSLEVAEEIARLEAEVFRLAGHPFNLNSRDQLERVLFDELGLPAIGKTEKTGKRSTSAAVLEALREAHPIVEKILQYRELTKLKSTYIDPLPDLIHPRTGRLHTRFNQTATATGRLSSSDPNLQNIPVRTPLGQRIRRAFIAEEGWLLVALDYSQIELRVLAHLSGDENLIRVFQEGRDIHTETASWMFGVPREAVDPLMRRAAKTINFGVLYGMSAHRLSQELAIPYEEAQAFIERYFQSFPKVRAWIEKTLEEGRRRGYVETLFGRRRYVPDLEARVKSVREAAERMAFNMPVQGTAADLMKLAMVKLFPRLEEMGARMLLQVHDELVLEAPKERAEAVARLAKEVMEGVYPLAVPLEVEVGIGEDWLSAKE

| SMILES | ΔTm [1] [°C] | ΔTm [2] [°C] | EC50 [3] [µM] | EC50 [4] [µM] | IC50 [5] [µM] | IC50 [6] [µM] |
| --- | --- | --- | --- | --- | --- | --- |
| C[C@H](N)C(=O)NCC(=O)Nc1ccc2c(c1)C(=O)c1ccc(NC(=O)CNC(=O)[C@H](C)N)cc1C2=O | 9.2 | 6.1 | > 40 | 25 | 17 | 43 |
| O=C(CNC(=O)[C@@H]1CCCN1)Nc1ccc2c(c1)C(=O)c1ccc(NC(=O)CNC(=O)[C@@H]3CCCN3)cc1C2=O | 15.6 | 6.1 | > 40 | 10 | 33 | > 100 |
| NCCCC[C@H](N)C(=O)NCCNC(=O)c1ccc2c(c1)C(=O)c1ccc(C(=O)NCCNC(=O)[C@@H](N)CCCCN)cc1C2=O | 15.9 | 7.9 | 10 | 0.8 | 100 | > 100 |
| NCC(=O)Nc1ccc2c(c1)C(=O)c1ccc(NC(=O)CN)cc1C2=O | 3.6 | 0.1 | > 40 | 25 | 76 | > 100 |
| NCCC(=O)Nc1ccc2c(c1)C(=O)c1cc(NC(=O)CCN)ccc1C2=O | 23.4 | 11.3 | 10 | 1.2 | 57 | 79 |
| NCCCC[C@H](N)C(=O)NCCC(=O)Nc1ccc2c(c1)C(=O)c1ccc(NC(=O)CCNC(=O)[C@@H](N)CCCCN)cc1C2=O | 17.2 | 6.6 | 10 | 0.8 | 100 | > 100 |
| NCCNC(=O)c1ccc2c(c1)C(=O)c1ccc(C(=O)NCCN)cc1C2=O | 9 | 2 | 20 | 5 | 40 | 86 |
| NCCCC[C@H](N)C(=O)NCCC(=O)Nc1ccc2c(c1)C(=O)c1cc(NC(=O)CCNC(=O)[C@@H](N)CCCCN)ccc1C2=O | 17 | 3 | 2.5 | 1.5 | > 100 | > 100 |
| CC[C@H](C)[C@H](N)C(=O)NCC(=O)Nc1ccc2c(c1)C(=O)c1ccc(NC(=O)CNC(=O)[C@@H](N)[C@@H](C)CC)cc1C2=O | 4.3 | 0.8 | > 40 | 25 | 18 | 42 |
